Assay results taken from ChEMBL document CHEMBL1130107, “Discovery of CGS 27023A, a non-peptidic, potent, and orally active stromelysin inhibitor that blocks cartilage degradation in rabbits” (J Med Chem, 1997).

Molecular target: T1, Stromelysin-1 (Homo sapiens, UniProt P08254)
Test: Inhibition activity against recombinant human stromelysin (Matrix metalloprotease-3) (Inactive); call rule not given here
How it was run: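 Substance P (0.5 mM) cleaved by recombinant human stromelysin (8 μg, 2 units) for 30 min at 37 °C with test compound diluted from 10 mM stock into assay buffer. Reaction stopped with 10 mM EDTA. Substance P 7-11 fragment quantified by RP-8 HPLC. IC50 versus inhibitor-free control, mean of two independent measurements. Ki derived from mean IC50 by Waley's method.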

T1 sequence (P08254 whole entry): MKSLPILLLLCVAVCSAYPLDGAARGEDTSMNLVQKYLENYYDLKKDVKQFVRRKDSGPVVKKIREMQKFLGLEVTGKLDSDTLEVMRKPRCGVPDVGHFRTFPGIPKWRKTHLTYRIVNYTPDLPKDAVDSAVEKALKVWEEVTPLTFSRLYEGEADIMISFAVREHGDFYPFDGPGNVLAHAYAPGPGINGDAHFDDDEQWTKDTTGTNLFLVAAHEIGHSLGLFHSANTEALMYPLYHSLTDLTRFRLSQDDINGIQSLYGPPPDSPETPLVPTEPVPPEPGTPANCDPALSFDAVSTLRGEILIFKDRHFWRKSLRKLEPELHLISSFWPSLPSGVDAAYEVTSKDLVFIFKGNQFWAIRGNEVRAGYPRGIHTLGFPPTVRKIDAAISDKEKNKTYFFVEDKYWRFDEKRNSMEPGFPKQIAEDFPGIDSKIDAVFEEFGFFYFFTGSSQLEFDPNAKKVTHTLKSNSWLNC

| Ki | Structure (SMILES) |
| --- | --- |
| Not Active | CC(C)CN(CC(=O)NO)S(=O)(=O)c1ccc(S(C)(=O)=O)cc1 |
| Not Active | CC(C)CN(CC(=O)NO)S(=O)(=O)c1ccc([N+](=O)[O-])cc1 |
| Not Active | CC(C)CN(CC(=O)NO)S(=O)(=O)c1ccc(C(C)(C)C)cc1 |

Molecular target: T1, Stromelysin-1
Test: Inhibition activity against recombinant human stromelysin (Matrix metalloprotease-3)

| Ki | Structure (SMILES) |
| --- | --- |
| 29 nM | COc1ccc(S(=O)(=O)N(Cc2ccccc2)[C@H](Cc2ccccc2)C(=O)NO)cc1 |
| 104 nM | COc1ccc(CN(CC(=O)NO)S(=O)(=O)c2ccc(OC)cc2)cc1 |
| 61 nM | COc1ccc(S(=O)(=O)N(CC(=O)NO)CC2CCCCC2)cc1 |
| 36 nM | COc1ccc(S(=O)(=O)N(Cc2ccccc2)[C@H](C)C(=O)NO)cc1 |
| 71 nM | COc1ccc(S(=O)(=O)N(Cc2ccccc2)C(Cc2ccccc2)C(=O)NO)cc1 (stereo not drawn) |
| 34 nM | COc1ccc(S(=O)(=O)N(Cc2ccccc2)[C@@H](C(=O)NO)C(C)C)cc1 |
| 70 nM | COc1ccc(S(=O)(=O)N(CC(=O)NO)Cc2ccccc2)cc1 |
| 4400 nM | COc1ccc(S(=O)(=O)NCC(=O)NO)cc1 |
| 86 nM | COc1ccc(S(=O)(=O)N(Cc2ccccc2)C(C)C(=O)NO)cc1 (stereo not drawn) |
| 92 nM | COc1ccc(S(=O)(=O)N(Cc2ccccc2)C(C(=O)NO)C(C)C)cc1 (stereo not drawn) |
| 94 nM | COc1ccc(S(=O)(=O)N(CCC(C)C)CC(=O)NO)cc1 |
| 141 nM | COc1ccc(S(=O)(=O)N(Cc2ccccc2)[C@@H](C)C(=O)NO)cc1 |
| 134 nM | COc1ccc(S(=O)(=O)N(CC(=O)NO)Cc2ccc3ccccc3n2)cc1 |
| 23 nM | COc1ccc(S(=O)(=O)N(Cc2ccccc2)[C@H](CC(C)C)C(=O)NO)cc1 |

| Structure (SMILES) | Ki |
| --- | --- |
| CC(C)CN(CC(=O)NO)S(=O)(=O)c1ccc(N(C)C)cc1 | 4400 nM |
